Beta apoptosis = blocks beta cell apoptosis. INS-1E cytokine-induced death, ATP luminescence, 48 h; percent of positive-control rescue, neutral wells zero. protection from apoptosis, % (test concentration not listed). 300,000 compounds, 0.8% hits. AID 435005;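 active = Every replicate reaches about 75%, or at least half do and their mean reaches it too, limit read from the data; inconclusive = At least half of replicates reach the limit but their mean does not; inactive = Under half of replicates reach the limit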;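 also: 0% = cytokine-treated negative control wells and 100% = positive control rescue; higher means more ATP so stronger rescue from cytokine killing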
A1 inh = inhibitors of the anti-apoptotic protein A1, read as caspase activation | MEF A1-2A-BIM cells, Caspase-Glo 3/7 luminescence, 3 h; percent of clofoctol response, vehicle zero | caspase activation, % (no concentration beside the values) | 330,000 compounds, 0.066% hits | AID 2462;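 active = over half of replicate activation scores above 10%, or exactly half above 10 with the replicate mean above 10; inconclusive = replicate mean below 10 yet half the replicates above 10; inactive = over half of replicates below 10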
HIF activator = HIF pathway transcriptional activation; U2OS HRE-luciferase reporter, luminescence; normalized: DMSO 0%, desferrioxamine 100%; activation, % at 7.5 µM (by protocol); 300,000 compounds, 0.32% hits; AID 1910;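 active = mean activation of at least 10% of the iron chelator positive control signal, with at least half of replicates also reaching 10%; inconclusive = mean and replicate majority disagree about reaching 10%; inactive = mean and most replicates under 10%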
KLF5 inh = suppresses KLF5 promoter-driven expression | DLD-1 KLF5 promoter-luciferase reporter, luminescence | inhibition, % at 5 µM | 290,000 compounds, 0.23% hits | AID 1700;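 active = inhibition above a per-plate limit of that plate's mean compound inhibition plus 3 SD, cut at about 60% in these data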;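 also: 0% = DMSO wells and 100% = LY294002 at 200 µM; higher means less KLF5 promoter-driven luciferase light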
T cruzi repl = T. cruzi replication inhibition | inhibition, % (test concentration not listed) | T. cruzi beta-gal in NIH3T3, luminescence, 90 h | 300,000 compounds, 1.4% hits | AID 1885;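 active = mean inhibition across valid replicates above about 55%, limit read from the data; inconclusive = mean below that limit but half or more replicates reach it; inactive = mean below it, under half of replicates reach it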;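 also: signal also drops with host cell toxicity which is not excluded here; 0% = plate median of DMSO wells and 100% = zero luminescence signal; higher percent means less beta-gal luminescence so fewer parasites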
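Material: NIH/3T3 host cells with β-galactosidase reporter T. cruzi; Input: 5,000 host fibroblasts per well; Medium: DMEM, 2% fetal bovine serum; Compound: 50 nL DMSO compound solution per well; Schedule: 3 h host attachment, then at least 90 h co-culture; Detection: luminescent β-galactosidase signal after 60 min lysis.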
Starred values were filed as active, the others as inactive; u = inconclusive; x = no result shown. A selection: hits, their analogues and other compounds. The true share with any hit is near 2.3%.

SMILES	Beta apoptosis	A1 inh	HIF activator	KLF5 inh	T cruzi repl
COC(=O)c1ccc2c(=O)n(-c3ccccc3)c(SCN3C(=O)c4ccccc4C3=O)nc2c1	106*	2	0	-35	6
CCOC(=O)c1cc(CC)sc1NC(=O)c1cc(OC)c(OC)c(OC)c1	7	0	-1	1	12
Cc1ccccc1OCC(=O)Nc1nc(-c2ccncc2)cs1	0	0	x	x	x
COc1ccc2ccc(O)c(CN(C)CC(=O)Nc3ccccc3C(F)(F)F)c2c1	-2	0	1	-32	-2
CC(C)C(=O)N1CCN(c2ccccc2NC(=S)NC(=O)Cc2ccccc2)CC1	8	0	-1	0	4
CCn1nc(C)cc1-c1nnc(Sc2ncc([N+](=O)[O-])s2)n1C	x	0	1	12	61*
O=C(CN1CCCC1)Nc1ccc(-c2nc3cc(NC(=O)CN4CCCC4)ccc3o2)cc1	10	0	13*	-59	51
CCCn1c(=N)c(C(=O)NCc2ccc3c(c2)OCO3)cc2c(=O)n3cccc(C)c3nc21	18	0	0	-18	64*
Cc1ccc2nc(-c3ccncc3)c(NC3CCCCC3)n2c1	4	0	452*	28	60*
O=c1oc(-c2ccc(Br)cc2)nc2ccccc12	2	-11	1	-111	9
CCCCC1CCC(C(=O)NCC(c2ccco2)N2CCOCC2)CC1 (centres undefined)	5	0	1	-10	-2
Cc1ccc(NC(=O)c2ccc(Nc3c([N+](=O)[O-])cc([N+](=O)[O-])cc3[N+](=O)[O-])cc2)cc1	67	2	2	-31	59*
C[n+]1c2n(c3ccccc31)N=C(c1cc(C(C)(C)C)c(O)c(C(C)(C)C)c1)CS2	107*	0	0	29	61*
Nc1nc(-c2ccc3c(c2)CCCC3)c(CC(=O)O)s1	-2	-1	-27	-4	-3
COc1cccc(/C=N/Nc2ccccc2C(=O)O)c1O	7	-6	4	-177	-7
COc1ccc(S(=O)(=O)Cc2ccc(C(=O)N3CCN(c4cccc(C)c4C)CC3)o2)cc1	x	0	x	-8	16
CN(C)CCNC(=O)/C=C/c1cn(-c2ccccc2)nc1-c1cc2ccccc2oc1=O	7	0	0	-10	-15
CC(=O)N(C1=C(Cl)C(=O)c2ccccc2C1=O)C1CCCCC1	53	2	-1	-13	58*
O=C(Nc1ncccc1O)c1ccc2c(c1)OCCO2	x	-2	12*	x	-9
CC(C)(C)NC(=O)COC(=O)c1ccc(Cl)nc1	-2	0	71*	-6	4
Cc1ccc(S(=O)(=O)N2CCN(C(=O)COC(=O)CCCOc3ccccc3)CC2)c(C)c1	0	1	x	x	x
O=C(Nn1cnnc1)c1ccc(Cl)c(Cl)c1	x	-1	-1	-39	-1
Cc1cc(/C=N/n2c(COc3ccccc3)nc3ccccc3c2=O)c(O)c([N+](=O)[O-])c1	55	0	15*	-21	50
Nc1ccc(Nc2nc(-c3ccncc3)cs2)cc1	-31	-2	x	-159	4
COc1ccc(NC(=O)N2CCCC2C(=O)Nc2ccc(C)cc2C)cc1 (centres undefined)	-11	1	0	-9	-17
SMILES	Beta apoptosis	A1 inh	HIF activator	KLF5 inh	T cruzi repl
CCCc1[nH]n(-c2nc3ccccc3s2)c(=O)c1C=NCCCOC	-6	-1	0	-2	11
C/C(=N\NC(=O)c1ccc(-c2ccccc2)cc1)c1ccco1	3	0	0	-43	-5
COc1ccccc1C(O)c1nccn1C (centres undefined)	-6	0	0	-37	1
CCN1CCN(CCCOc2ccc(-c3ccccc3)cc2)CC1	19	-1	60*	-9	72*
O=C(N/N=C/c1cccs1)c1[nH]ncc1Br	7	-12	2	-85	13
COc1ccc(C2c3[nH]c4ccccc4c3CCN2Cc2cccn2-c2ncccn2)cc1C (centres undefined)	40	-1	0	-8	79*
CCN(CC)c1nc(SCCOC(=O)Nc2ccccc2)nc(N(CC)CC)n1	8	-1	1	3	68*
CCOC(=O)CCCCCC(=O)Nc1ccc2c(c1)CC(=O)N([C@@H](C)CO)C[C@H](C)[C@@H](CN(C)C(=O)Nc1ccc3c(c1)OCO3)O2	-1	0	x	x	x
O=C(Nc1cc(Cl)ccc1N1CCOCC1)c1ccc(N2CCCCC2)c([N+](=O)[O-])c1	-7	0	0	x	22
O=C(NNc1ccccc1Br)C(O)(c1cccc(C(F)(F)F)c1)c1cccc(C(F)(F)F)c1	125*	0	0	-7	44
CCc1c(C2(O)CCCCC2)[nH]c2cc(C(F)(F)F)ccc12	109*	2	0	4	11
COc1cc(CCN2C(=O)c3cccc4cccc(c34)C2=O)c(S(=O)(=O)N2CCC(C)CC2)cc1OC	11	-1	0	1	59*
Cc1ccc(Nc2ccc3nonc3c2[N+](=O)[O-])cc1	-7	1	0	-31	7
CCOc1ccc(Br)cc1C1=NN(C(C)=O)C(c2ccc([N+](=O)[O-])s2)O1 (centres undefined)	x	x	0	-12	49
Cc1nc(C(=O)NC2CCCCC2)sc1C1(C)CC(c2cccc([N+](=O)[O-])c2)=NO1 (centres undefined)	12	0	0	x	48
N#Cc1ccc(CN(c2ccncc2)S(=O)(=O)c2ccccc2)cc1	-5	0	-1	3	-2
COC(=O)c1cc(C(=O)Nc2ccc(S(=O)(=O)NC(C)(C)C)cc2)cc([N+](=O)[O-])c1	-2	-2	0	-37	56*
CCn1cc(CN2CCCC(C(=O)c3ccc(-c4ccccc4)c(F)c3)C2)cn1 (centres undefined)	6	1	0	-33	55*
NCCCNc1nc(N)c([N+](=O)[O-])c(NC2CCCCC2)n1	-20	-1	-13	55	24
CCOC(=O)c1c(NC(=O)CSc2nnc3c(n2)[nH]c2ccccc23)sc2c1CCN(C)C2	-1	0	0	-22	77*
COc1ccc(S(=O)(=O)N2CCN(C(=O)c3ccc([N+](=O)[O-])o3)CC2)cc1	x	1	0	-29	56*
CCn1ccnc1C(O)c1ccccc1OC (centres undefined)	-4	1	27*	-34	-4
O=C(CCC(=O)Nc1ccccc1)N/N=C/c1cccnc1	-3	0	0	-9	-9
CN(C)CCn1c(=O)n(Cc2ccccc2)c(=O)c2c3c(sc21)CCCCC3	8	1	0	-24	59*
CC(C)(C)c1ccccc1OCC(=O)Nc1ccccc1C(=O)NCc1cccnc1	3	0	-1	10	62*
O=C(c1cc2nc(-c3ccc(F)cc3)cc(C(F)(F)F)n2n1)N1CCCCC1c1cccnc1 (centres undefined)	55	-1	0	-39	95*
CC(CCCC(C)(C)O)NC(=O)c1cc(COc2ccc3ncccc3c2)on1 (centres undefined)	88*	-1	-1	-18	16
COc1ccc(CCN(C)C(=O)C2CCCN(C3CCN(Cc4ccccc4)CC3)C2)cc1OC (centres undefined)	-7	0	0	6	28
O=[N+]([O-])c1cccnc1S(=O)(=O)c1ccccc1	65	u	0	20	68*
